Source: PubChem (Johns Hopkins Ion Channel Center)
TRPC4 PAM: positive allosteric modulators of TRPC4, primary screen, cell-based, mouse TRPC4beta, HEK293 mu-opioid, Fluo-4 calcium | Short transient receptor potential channel 4 (Mus musculus), Q9QUQ5 | DAMGO EC20, Fluo-4 Ca2+ flux; stronger effect = higher value | B-score at 10 µM | 310,000 tested, 0.42% active;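 active = B-score of calcium response area above 5 SD of library B-scores, with initial fluorescence ratio within 5 SD of library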
Target sequence (Q9QUQ5 whole entry, looked up): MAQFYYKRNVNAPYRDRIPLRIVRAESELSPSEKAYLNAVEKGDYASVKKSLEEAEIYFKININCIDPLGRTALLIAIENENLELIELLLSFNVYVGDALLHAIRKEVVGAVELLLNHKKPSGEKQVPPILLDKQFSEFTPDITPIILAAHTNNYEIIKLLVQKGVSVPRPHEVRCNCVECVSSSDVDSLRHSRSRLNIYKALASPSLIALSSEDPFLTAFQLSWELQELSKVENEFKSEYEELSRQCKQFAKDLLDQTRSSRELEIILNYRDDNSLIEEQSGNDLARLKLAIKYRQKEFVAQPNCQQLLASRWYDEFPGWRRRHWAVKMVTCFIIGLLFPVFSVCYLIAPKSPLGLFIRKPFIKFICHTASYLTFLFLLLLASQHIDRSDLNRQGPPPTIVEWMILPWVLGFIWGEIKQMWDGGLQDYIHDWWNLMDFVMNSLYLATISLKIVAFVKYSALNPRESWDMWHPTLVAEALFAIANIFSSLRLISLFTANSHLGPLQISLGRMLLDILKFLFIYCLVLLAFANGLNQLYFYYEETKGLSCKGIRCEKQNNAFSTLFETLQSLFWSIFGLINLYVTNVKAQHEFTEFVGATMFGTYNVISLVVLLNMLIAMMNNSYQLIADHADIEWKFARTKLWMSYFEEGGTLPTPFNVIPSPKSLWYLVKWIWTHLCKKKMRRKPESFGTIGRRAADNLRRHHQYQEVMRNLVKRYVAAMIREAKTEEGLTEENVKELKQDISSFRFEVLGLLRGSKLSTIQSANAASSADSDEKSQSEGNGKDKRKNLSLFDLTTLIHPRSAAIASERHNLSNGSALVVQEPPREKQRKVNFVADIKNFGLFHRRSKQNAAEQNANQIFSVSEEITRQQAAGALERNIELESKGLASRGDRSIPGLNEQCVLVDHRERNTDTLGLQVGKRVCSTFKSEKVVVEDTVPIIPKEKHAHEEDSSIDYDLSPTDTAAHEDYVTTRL
TRPC4 act: activators of mouse TRPC4 channel, primary screen, Fluo4 calcium, HEK293 TRPC4beta/mu-opioid cells; Short transient receptor potential channel 4 (Mus musculus), Q9QUQ5; Fluo4 calcium fluorescence; stronger effect = higher value; B-score at 10 µM; 310,000 tested, 0.49% active; AID 2237, 2010;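 active = B-score above 5 SD of library B-scores, and initial fluorescence ratio not above library mean plus 5 SD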;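 note: positive B-score marks a calcium rise read as TRPC4 activation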
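Test system: HEK293 cells stably co-expressing mouse TRPC4beta and mu-opioid receptor | Schedule: Fluo4 dye loading 45 min at room temperature, 110 s recording | Measured by: Kinetic Fluo4 calcium fluorescence, 5 s baseline at 1 Hz | Evaluation: B score of integrated ratio | Controls: Buffer (low) and maximal DAMGO (high)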
TRPC6 inh: mouse TRPC6 channel inhibitors, primary screen, cell-based, HEK293, membrane potential dye; Short transient receptor potential channel 6 (Mus musculus), Q61143; ACh-evoked depolarization; stronger effect = lower value; B-score at 10 µM; 310,000 tested, 1.1% active;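 active = B-score under library mean minus 3 SD, initial fluorescence not abnormally high, positive integrated signal ratio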;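 note: B-score derived from integrated fluorescence ratio over the kinetic read; more negative B-score means stronger inhibition of depolarization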
TRPC6 act: mouse TRPC6 channel activators, primary screen, cell-based, HEK293, membrane potential dye; 310,000 tested, 0.13% active; HEK293-TRPC6 membrane potential dye fluorescence; stronger effect = higher value; B-score at 10 µM; AID 2550, 2010;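 active = B-score of the integrated fluorescence ratio above library mean plus 3 SD, and starting fluorescence ratio within library mean plus 5 SD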;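 note: higher score means more depolarization so channel activation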
TRPC4 inh: inhibitors of mouse TRPC4 channel, primary screen, Fluo4 calcium, HEK293 TRPC4beta/mu-opioid cells | Short transient receptor potential channel 4 (Mus musculus), Q9QUQ5 | DAMGO-evoked Fluo4 calcium flux; stronger effect = lower value | B-score at 10 µM | 300,000 tested, 0.39% active;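 active = B-score over 3 SD under the library average, no early fluorescence shift, positive overall ratio signal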
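Assay system: TRPC4beta/mu-opioid receptor HEK293 cell line; compound dosing: single concentration per test compound; detection: Fluo4 Ca2+ flux fluorescence; evaluation: per-well B score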
Numbers stand for hits. Sampled rows, rich in hits. Any-hit rate of the full collection: about 2.3%.

Results for CCCNS(=O)(=O)c1cc(Br)cc2c1N(C(=O)CC)CC2 ?
TRPC4 PAM: inactive; TRPC4 act: inactive; TRPC6 inh: inactive; TRPC6 act: inactive; TRPC4 inh: inactive

What do the screens show for `CN1CCCC(OC(=O)c2cc(Cl)cc(Cl)c2)C1` (centres undefined)?
TRPC4 PAM: inactive; TRPC4 act: 193; TRPC6 inh: inactive; TRPC6 act: inactive; TRPC4 inh: inactive

How did COc1ccc(C(=O)NC(=S)NNC(=O)Cc2cccs2)cc1 do in these assays?
TRPC4 PAM: inactive; TRPC4 act: 49; TRPC6 inh: inactive; TRPC6 act: inactive; TRPC4 inh: inactive

How did Cc1ccc(CNC(=O)c2cc(Cl)cc(Cl)c2)n1C do in these assays?
TRPC4 PAM: inactive; TRPC4 act: inactive; TRPC6 inh: inactive; TRPC6 act: inactive; TRPC4 inh: inactive

How did COC(=O)c1cc(C#N)c(Oc2ccccc2)nc1C do in these assays?
TRPC4 PAM: inactive; TRPC4 act: inactive; TRPC6 inh: inactive; TRPC6 act: inactive; TRPC4 inh: inactive

Results for CCOC(=O)CC(NC(=O)c1cc2cc(Cl)cc(Cl)c2oc1=O)c1cccc([N+](=O)[O-])c1 (centres undefined) ?
TRPC4 PAM: 21; TRPC4 act: inactive; TRPC6 inh: inactive; TRPC6 act: inactive; TRPC4 inh: inactive

Results for CC(=O)N1CC(C)Oc2ccc(S(=O)(=O)NC(CC(=O)O)c3ccccc3)cc21 (centres undefined) ?
TRPC4 PAM: inactive; TRPC4 act: inactive; TRPC6 inh: inactive; TRPC6 act: inactive; TRPC4 inh: inactive

What do the screens show for `CC(=O)Nc1ccc(NC(=O)CSc2nnc(C)c(=O)n2N)cc1`?
TRPC4 PAM: inactive; TRPC4 act: inactive; TRPC6 inh: inactive; TRPC6 act: inactive; TRPC4 inh: inactive

What do the screens show for `COc1ccccc1Oc1nc(C)c(C(C)=O)cc1C#N`?
TRPC4 PAM: 12; TRPC4 act: inactive; TRPC6 inh: inactive; TRPC6 act: inactive; TRPC4 inh: inactive

How did CCCCOCP(=O)(CC)COCCCC do in these assays?
TRPC4 PAM: inactive; TRPC4 act: inactive; TRPC6 inh: inactive; TRPC6 act: inactive; TRPC4 inh: inactive

Results for COc1ccc(-n2c(CN3CCC(C(N)=O)CC3)nc3ccc([N+](=O)[O-])cc3c2=O)c(OC)c1 ?
TRPC4 PAM: inactive; TRPC4 act: inactive; TRPC6 inh: inactive; TRPC6 act: inactive; TRPC4 inh: inactive

What do the screens show for `CCOC(=O)CC1C(=O)NCCN1c1nc2ccc(C)cn2c(=O)c1/C=C1\SC(=S)N(CC(C)C)C1=O` (centres undefined)?
TRPC4 PAM: inactive; TRPC4 act: inactive; TRPC6 inh: inactive; TRPC6 act: inactive; TRPC4 inh: inactive

Results for Cc1ccc(C)c(S(=O)(=O)N2CCN(C(=O)CSC(=S)N3CCCC3)CC2)c1 ?
TRPC4 PAM: inactive; TRPC4 act: inactive; TRPC6 inh: inactive; TRPC6 act: inactive; TRPC4 inh: inactive

How did CCN(CC)C(=O)c1sc2nc(-c3ccccn3)[nH]c(=O)c2c1C do in these assays?
TRPC4 PAM: inactive; TRPC4 act: 68; TRPC6 inh: inactive; TRPC6 act: inactive; TRPC4 inh: inactive

How did Cc1ccc(OCc2ccc(C(=O)N3CCCC3)o2)cc1C do in these assays?
TRPC4 PAM: inactive; TRPC4 act: inactive; TRPC6 inh: inactive; TRPC6 act: inactive; TRPC4 inh: inactive

How did O=S(=O)(NCc1cc(-c2ccccc2Cl)no1)c1ccc(Cl)cc1 do in these assays?
TRPC4 PAM: 10; TRPC4 act: inactive; TRPC6 inh: inactive; TRPC6 act: inactive; TRPC4 inh: inactive

How did O=C(CCNC(=O)C1CCN(S(=O)(=O)c2ccccc2)CC1)NCCc1cccc(F)c1 do in these assays?
TRPC4 PAM: inactive; TRPC4 act: inactive; TRPC6 inh: inactive; TRPC6 act: inactive; TRPC4 inh: inactive

How did O=c1cc(-c2ccccc2Cl)oc2c(NS(=O)(=O)c3cc(Cl)cc(Cl)c3O)ccc(O)c12 do in these assays?
TRPC4 PAM: inactive; TRPC4 act: 120; TRPC6 inh: inactive; TRPC6 act: inactive

How did NCCc1nc(-c2ccccc2)cs1 do in these assays?
TRPC4 PAM: inactive; TRPC4 act: 116; TRPC6 inh: inactive; TRPC6 act: inactive; TRPC4 inh: inactive

How did Cc1[nH]c2ccccc2c1C(=O)C(=O)NC1CC(=O)N(c2ccc(F)cc2)C1 (centres undefined) do in these assays?
TRPC4 PAM: inactive; TRPC4 act: inactive; TRPC6 inh: inactive; TRPC6 act: inactive; TRPC4 inh: inactive

Results for COc1ccc(C2(c3ccc(O)cc3O)CC(c3ccccc3Cl)NC(=S)N2)cc1 (centres undefined) ?
TRPC4 PAM: 11; TRPC4 act: inactive; TRPC6 inh: inactive; TRPC6 act: inactive; TRPC4 inh: inactive

Results for COc1ccc(OC)c(NC(=O)CCN2CCN(c3ccccc3OC)CC2)c1 ?
TRPC4 PAM: inactive; TRPC4 act: inactive; TRPC6 inh: inactive; TRPC6 act: inactive; TRPC4 inh: inactive

How did NC(=O)Cc1nc(-c2ccccc2)cs1 do in these assays?
TRPC4 PAM: inactive; TRPC4 act: inactive; TRPC6 inh: inactive; TRPC6 act: inactive; TRPC4 inh: inactive

Results for CN(C)C(CNC(=S)Nc1cccc(Cl)c1)c1cccnc1 (centres undefined) ?
TRPC4 PAM: inactive; TRPC4 act: 93; TRPC6 inh: inactive; TRPC6 act: inactive; TRPC4 inh: inactive

How did COc1ccc(CN(C)CC(=O)Nc2sc3c(c2C#N)CCC3)cc1OC do in these assays?
TRPC4 PAM: inactive; TRPC4 act: inactive; TRPC6 inh: inactive; TRPC6 act: inactive; TRPC4 inh: -6

Results for Cc1ccc(CC2C(=O)N(c3cc(C)ccc3C)C(=O)C2C)cc1 (centres undefined) ?
TRPC4 PAM: inactive; TRPC4 act: inactive; TRPC6 inh: inactive; TRPC6 act: inactive; TRPC4 inh: inactive

How did COc1cccc(C(=O)OC2CCCN(C)C2)c1 (centres undefined) do in these assays?
TRPC4 PAM: inactive; TRPC4 act: 129; TRPC6 inh: inactive; TRPC6 act: inactive; TRPC4 inh: inactive

What do the screens show for `Cc1ccccc1C(=O)OC1CCCN(C)C1` (centres undefined)?
TRPC4 PAM: 14; TRPC4 act: inactive; TRPC6 inh: inactive; TRPC6 act: inactive; TRPC4 inh: inactive

Results for COc1cc(CN2CCC(n3nccc3NC(=O)c3ccc4c(c3)OCO4)CC2)ccc1O ?
TRPC4 PAM: inactive; TRPC4 act: inactive; TRPC6 inh: inactive; TRPC6 act: inactive; TRPC4 inh: inactive

What do the screens show for `Cc1cccc(C(=O)NC(=S)NNC(=O)Cc2ccccc2)c1`?
TRPC4 PAM: inactive; TRPC4 act: 219; TRPC6 inh: inactive; TRPC6 act: inactive; TRPC4 inh: inactive

How did CSc1nnc(-c2ccc(C(F)(F)F)nc2C)o1 do in these assays?
TRPC4 PAM: inactive; TRPC4 act: inactive; TRPC6 inh: inactive; TRPC6 act: inactive; TRPC4 inh: inactive

Results for CCNC(=O)c1cc(Cl)ccc1OC ?
TRPC4 PAM: inactive; TRPC4 act: inactive; TRPC6 inh: inactive; TRPC6 act: inactive; TRPC4 inh: inactive
